Source: ChEMBL document CHEMBL1132841, “Optimization of a somatostatin mimetic via constrained amino acid and backbone incorporation” (Bioorg Med Chem Lett, 2000)

Key:
[1] = molecular target: T1, Somatostatin receptor type 3 (Homo sapiens, UniProt P32745); assay: Inhibitory concentration required for somatostatin 3 receptor in radioligand binding assay ([125I]Tyr11-SRIF)
Outline: (§1)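 IC50 values were determined by displacement of [125I]-Tyr11-SRIF on membranes from CHO-K1 cells expressing the relevant human sst subtype. Unlabelled SRIF defined nonspecific binding. Bound ligand was separated by rapid filtration on glass-fibre filters pre-soaked in 0.5% PEI. Filters were washed three times with 50 mM Tris-HCl pH 7.4 containing 5 mg/mL BSA and gamma counted.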

[2] = molecular target: T2, Somatostatin receptor type 4 (Homo sapiens, UniProt P31391); assay: Inhibition of somatostatin binding to sst4 receptor at 1 uM in radioligand binding assay ([125I]Tyr11-SRIF) in membranes from CHO-K1 cells; type: cell membranes
Outline: (§2)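 Competitive binding against [125I]-Tyr11-SRIF on membranes from CHO-K1 cells expressing human sst1–sst5, with each test compound at a single concentration. Nonspecific binding was defined with unlabelled SRIF. Incubations were stopped by rapid filtration through 0.5% PEI-soaked glass-fibre filters, then three washes in 50 mM Tris-HCl pH 7.4 with 5 mg/mL BSA. Filter radioactivity was gamma counted.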

[3] = molecular target: T1, Somatostatin receptor type 3; assay: Inhibition of somatostatin binding to sst3 receptor at 1 uM in radioligand binding assay ([125I]Tyr11-SRIF) in membranes from CHO-K1 cells; type: cell membranes; outline: as §2
[4] = molecular target: T3, Somatostatin receptor type 2 (Homo sapiens, UniProt P30874); assay: Inhibition of somatostatin binding to sst2 receptor at 1 uM in radioligand binding assay ([125I]Tyr11-SRIF) in membranes from CHO-K1 cells; type: cell membranes; outline: as §2
[5] = molecular target: T2, Somatostatin receptor type 4; assay: Inhibitory concentration required for somatostatin 4 receptor in radioligand binding assay ([125I]Tyr11-SRIF); outline: as §1
[6] = molecular target: T4, Somatostatin receptor type 5 (Homo sapiens, UniProt P35346); assay: Inhibition of somatostatin binding to sst5 receptor at 1 uM in radioligand binding assay ([125I]Tyr11-SRIF) in membranes from CHO-K1 cells; type: cell membranes; outline: as §2
[7] = molecular target: T3, Somatostatin receptor type 2; assay: Inhibitory concentration required for somatostatin 2 receptor in radioligand binding assay ([125I]Tyr11-SRIF); outline: as §1
[8] = molecular target: T5, Somatostatin receptor type 1 (Homo sapiens, UniProt P30872); assay: Inhibitory concentration required for somatostatin 1 receptor in radioligand binding assay ([125I]Tyr11-SRIF); outline: as §1
[9] = molecular target: T4, Somatostatin receptor type 5; assay: Inhibitory concentration required for somatostatin 5 receptor in radioligand binding assay ([125I]-Tyr11-SRIF); outline: as §1
[10] = molecular target: T5, Somatostatin receptor type 1; assay: Inhibition of somatostatin binding to sst1 receptor at 1 uM in radioligand binding assay ([125I]Tyr11-SRIF) in membranes from CHO-K1 cells; type: cell membranes; outline: as §2

T5 sequence (P30872 whole entry): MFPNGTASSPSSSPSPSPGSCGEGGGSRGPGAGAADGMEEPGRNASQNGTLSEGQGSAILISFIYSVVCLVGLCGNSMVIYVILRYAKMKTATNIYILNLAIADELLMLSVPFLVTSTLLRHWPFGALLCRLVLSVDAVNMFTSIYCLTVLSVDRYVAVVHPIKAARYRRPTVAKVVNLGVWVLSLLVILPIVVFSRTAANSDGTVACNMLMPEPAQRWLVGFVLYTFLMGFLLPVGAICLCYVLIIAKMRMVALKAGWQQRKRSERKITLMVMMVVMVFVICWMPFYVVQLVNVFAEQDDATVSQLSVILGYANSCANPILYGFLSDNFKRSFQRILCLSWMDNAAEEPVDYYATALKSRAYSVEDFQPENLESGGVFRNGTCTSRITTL
T1 sequence (P32745 whole entry): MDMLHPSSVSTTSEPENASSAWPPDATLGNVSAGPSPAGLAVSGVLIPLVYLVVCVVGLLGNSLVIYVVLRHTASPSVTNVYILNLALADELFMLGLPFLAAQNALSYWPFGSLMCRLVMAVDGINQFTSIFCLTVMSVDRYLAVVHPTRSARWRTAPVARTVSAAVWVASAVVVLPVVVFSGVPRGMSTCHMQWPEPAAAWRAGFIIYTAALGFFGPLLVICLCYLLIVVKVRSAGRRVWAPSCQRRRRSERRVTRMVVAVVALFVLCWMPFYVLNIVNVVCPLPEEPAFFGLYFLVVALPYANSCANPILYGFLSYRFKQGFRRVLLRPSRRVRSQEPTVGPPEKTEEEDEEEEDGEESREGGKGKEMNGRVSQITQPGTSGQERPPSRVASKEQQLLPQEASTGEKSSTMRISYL
T3 sequence (P30874 whole entry): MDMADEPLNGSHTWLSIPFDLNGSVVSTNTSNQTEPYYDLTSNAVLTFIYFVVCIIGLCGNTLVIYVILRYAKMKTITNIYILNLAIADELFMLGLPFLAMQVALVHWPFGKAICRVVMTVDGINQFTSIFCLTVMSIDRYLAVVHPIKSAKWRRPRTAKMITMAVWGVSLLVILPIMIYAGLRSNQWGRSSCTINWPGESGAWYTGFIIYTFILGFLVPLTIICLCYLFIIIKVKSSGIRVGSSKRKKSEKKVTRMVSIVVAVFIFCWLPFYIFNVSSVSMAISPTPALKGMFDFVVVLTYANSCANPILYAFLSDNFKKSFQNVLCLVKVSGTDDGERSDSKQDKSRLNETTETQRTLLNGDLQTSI
T2 sequence (P31391 whole entry): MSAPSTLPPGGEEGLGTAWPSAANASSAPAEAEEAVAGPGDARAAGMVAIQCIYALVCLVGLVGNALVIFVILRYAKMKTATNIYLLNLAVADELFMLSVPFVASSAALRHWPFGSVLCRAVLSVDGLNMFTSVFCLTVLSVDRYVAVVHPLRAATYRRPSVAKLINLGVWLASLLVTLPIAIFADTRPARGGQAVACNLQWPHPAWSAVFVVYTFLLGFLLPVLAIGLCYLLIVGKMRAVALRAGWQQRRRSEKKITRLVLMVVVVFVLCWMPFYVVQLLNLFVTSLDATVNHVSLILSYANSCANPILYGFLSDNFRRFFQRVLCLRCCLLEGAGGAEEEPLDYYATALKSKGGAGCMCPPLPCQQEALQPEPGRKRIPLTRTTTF
T4 sequence (P35346 whole entry): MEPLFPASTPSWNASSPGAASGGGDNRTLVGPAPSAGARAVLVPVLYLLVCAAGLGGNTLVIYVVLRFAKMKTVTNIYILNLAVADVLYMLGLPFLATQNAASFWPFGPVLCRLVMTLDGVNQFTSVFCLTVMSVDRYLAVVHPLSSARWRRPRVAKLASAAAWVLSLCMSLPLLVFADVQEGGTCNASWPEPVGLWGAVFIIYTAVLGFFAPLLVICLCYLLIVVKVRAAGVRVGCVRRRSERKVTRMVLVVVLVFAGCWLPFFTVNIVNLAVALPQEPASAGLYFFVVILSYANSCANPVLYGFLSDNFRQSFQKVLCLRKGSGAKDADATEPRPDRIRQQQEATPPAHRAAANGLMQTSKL

Structure (SMILES) | IC50 [1] | inhibition [2] | inhibition [3] | inhibition [4] | IC50 [5] | inhibition [6] | IC50 [7] | IC50 [8] | IC50 [9] | inhibition [10]
NCCCC1CCCN2C(=O)[C@@H](Cc3c[nH]c4ccccc34)SCCN(Cc3cccc4ccccc34)C(=O)C12 (stereo not given in full) | 1260 nM | 99% | 44% | 74% | 41 nM | 89% | 275 nM | 407 nM | 41 nM | 64%
NCC[C@H]1C[C@@H]2C(=O)N(Cc3cccc4ccccc34)CCS[C@H](Cc3c[nH]c4ccccc34)C(=O)N2C1 |  | 17% | 16% | 20% |  | 50% |  |  |  | 28%
NCC[C@@H]1C[C@@H]2C(=O)N(Cc3cccc4ccccc34)CCS[C@H](Cc3c[nH]c4ccccc34)C(=O)N2C1 |  | 12% | 19% | 7% |  | 56% |  |  |  | 13%

The next lines start with the values.

IC50 [1] | inhibition [2] | inhibition [3] | inhibition [4] | IC50 [5] | inhibition [6] | IC50 [7] | IC50 [8] | IC50 [9] | inhibition [10] | Structure (SMILES)
3090 nM | 43% | 42% | 33% | 1050 nM | 99% | 1590 nM | 501 nM | 87 nM | 64% | NCCCC[C@H]1NC(=O)[C@@H](Cc2c[nH]c3ccccc23)SCCN(Cc2cccc3ccccc23)C1=O
 | 41% | 13% | 7% |  | 64% |  |  |  | 36% | NCCCC[C@H]1NC(=O)[C@@H](Cc2c[nH]c3ccccc23)Sc2ccccc2CN(Cc2cccc3ccccc23)C1=O
